Compound activity as filed in PubChem BioAssay.
hERG protect: shields human hERG channel from block by proarrhythmic agents | Q12809 | CHO-hERG, FluxOR thallium flux, dofetilide IC70 present | activation (rescue from dofetilide block), less the hit threshold, % at 10 µM | 310,000 compounds, 0.51% hits | AID 1511;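 active = activation above the mean of controls blocked by dofetilide plus 5 SD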;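 also: thallium influx through hERG after potassium depolarization seen as dye fluorescence rise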
Kir21 inh: blocks the mouse Kir2.1 inward-rectifier potassium channel; P35561; HEK293-Kir2.1, FluxOR thallium flux fluorescence; active compounds read low; 310,000 compounds, 0.85% hits; B-score at 10 µM;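 active = fluorescence ratio B-score at or below minus 3 SD of library scores, with starting-brightness B-score within 2 SD, cut at about -4.2 in these data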;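 also: channel flux triggered by added potassium and thallium sulfate stimulus; B-score of peak minus minimum fluorescence over baseline after thallium stimulus; more negative B-score means stronger Kir2.1 block with less thallium influx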
KCNQ1 act: potentiates or activates the human KCNQ1 potassium channel; P51787; CHO-K1 KCNQ1, thallium flux FluxOR fluorescence; active compounds read high; B-score at 10 µM; 310,000 compounds, 0.35% hits; AID 2648;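 active = fluorescence ratio B-score, a plate-corrected score, at least three library SD, with initial intensity B-score within 5 SD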
Target sequence (P51787 whole entry, looked up): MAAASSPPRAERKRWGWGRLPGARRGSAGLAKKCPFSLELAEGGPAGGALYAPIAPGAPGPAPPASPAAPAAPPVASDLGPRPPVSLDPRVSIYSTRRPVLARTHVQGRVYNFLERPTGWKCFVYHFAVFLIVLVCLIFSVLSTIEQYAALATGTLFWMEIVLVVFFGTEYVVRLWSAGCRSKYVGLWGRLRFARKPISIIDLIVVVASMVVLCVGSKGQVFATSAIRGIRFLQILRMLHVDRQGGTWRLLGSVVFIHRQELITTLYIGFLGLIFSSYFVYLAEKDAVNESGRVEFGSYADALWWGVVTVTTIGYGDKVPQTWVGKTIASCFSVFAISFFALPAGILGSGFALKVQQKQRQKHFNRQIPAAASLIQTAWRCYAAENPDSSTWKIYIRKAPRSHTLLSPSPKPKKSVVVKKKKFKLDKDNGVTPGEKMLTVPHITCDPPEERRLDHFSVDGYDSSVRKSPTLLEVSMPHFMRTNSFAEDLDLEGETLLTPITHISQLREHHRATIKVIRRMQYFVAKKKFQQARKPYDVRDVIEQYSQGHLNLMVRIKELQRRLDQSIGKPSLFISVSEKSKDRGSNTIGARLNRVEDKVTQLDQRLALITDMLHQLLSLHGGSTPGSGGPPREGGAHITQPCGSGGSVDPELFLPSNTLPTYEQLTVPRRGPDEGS
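Material: CHO-K1 cells stably expressing KCNQ1. Medium: assay buffer for compound exposure, DMSO matched across wells. Reagent: K+/Tl+ depolarizing stimulus. Compound dosing: single-concentration screen. Times: 37 °C overnight plating, 90-min dark dye load, 20-min compound pretreatment. Technique: FluxOR Tl+ flux fluorescence.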
KCNK9 block: human KCNK9 channel inhibition. HEK293 KCNK9, FluxOR thallium flux fluorescence; active compounds read low. AID 488922. Q9NPC2. 310,000 compounds, 1.2% hits. B-score at 10 µM;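 active = ratio B-score over 3 SD below the library mean, with starting fluorescence within 5 SD of its mean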;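 also: negative B-score means less thallium flux so channel inhibition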
KCNQ1 block: human KCNQ1 channel inhibition. CHO-K1 KCNQ1, FluxOR thallium flux fluorescence; active compounds read high. B-score at 10 µM. 310,000 compounds, 1.3% hits. P51787;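 active = compounds whose thallium flux B-score, printed positive for inhibition, exceeds three library SD while starting fluorescence stays within three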;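 also: channel opened by potassium depolarization with thallium stimulus after 20 min compound exposure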
KCNK3 block: human KCNK3 channel inhibition, primary screen. O14649. CHO-KCNK3 thallium flux, FluxOR fluorescence; active compounds read low. B-score at 10 µM. 340,000 compounds, 0.84% hits;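 active = B-score under library mean minus 4 SD, starting fluorescence ratio at most library mean plus 5 SD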;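 also: more negative B-score means stronger inhibition of thallium flux through KCNK3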
* marks the source's active call; other numbers are inactive results; i = inactive; · = no result given. Rows were chosen to be rich in hits. Some 3.7% of all compounds tested hit in one or more screens of this group.

SMILES | hERG protect | Kir21 inh | KCNQ1 act | KCNK9 block | KCNQ1 block | KCNK3 block
CCCCCCc1cc2cc(-c3nnc(-c4cc(OC)c(OC)c(OC)c4)o3)c(=O)oc2cc1O | -10 | -3.9 | i | i | 15* | ·
O=S(=O)(c1ccc(Cl)cc1)c1snnc1-c1ccccc1 | -11 | -10* | i | i | i | i
CCc1ccc(NC(=O)c2ccc3c(c2)C(=O)N(CCOC)C3Nc2ccc(CC)cc2)cc1 (centres undefined) | -9 | -0.37 | i | i | i | i
CCOc1ccc(C(=O)NC(=S)N(Cc2ccccc2)Cc2ccccc2)cc1 | 27* | 2.1 | 75* | i | i | i
COc1ccc(C2/C=C\CN(Cc3ccco3)CC(=O)N2Cc2ccc(F)cc2)cc1 (centres undefined) | -7 | -0.84 | i | -6.9* | i | i
O=C(CNS(=O)(=O)c1c(Cl)cccc1Cl)N1CCCCCC1 | -2 | -4.6* | i | i | i | i
COc1ccc(C2CC(c3cccs3)=NN2C(=O)CSc2nc(=O)n3cc(C)ccc3n2)cc1 (centres undefined) | -8 | -0.8 | i | i | i | i
CCCN(CCC)C(=S)NC(=O)c1ccc(-c2ccccc2)cc1 | 19* | 0.99 | 9* | i | i | i
COc1ccc(N=C(N)SCc2ccccn2)cc1 | -4 | -4.5* | i | i | i | i
COc1ccc2cc(C(=O)C3CCCN(C(=O)c4cc5nc(C)cc(C)n5n4)C3)ccc2c1 (centres undefined) | -6 | 0.53 | i | i | i | i
O=C1CCc2cc(NS(=O)(=O)c3ccc([N+](=O)[O-])cc3)cc3c2N1CCC3 | -12 | -0.03 | i | i | i | i
COc1ccc(Cl)cc1S(=O)(=O)N1CCN=C1C | -6 | -0.56 | i | i | i | i
Cc1csc(SCC(=O)NCCc2ccc(Cl)cc2Cl)n1 | 3 | -1 | i | i | i | i
O=[N+]([O-])c1cc([N+](=O)[O-])c2c(=Nc3ccccc3)n(-c3ccccc3)n(O)c2c1 | -29 | -0.25 | i | i | 6* | -9.9*
C/C(=N\NC(=S)NCc1ccccc1)c1ccco1 | 4.9* | -0.8 | i | i | i | i
CCOc1ccc(OCC(O)CN2CCc3ccccc3C2)cc1 (centres undefined) | -3 | -1.6 | i | i | i | i
O=c1c2ccc(Cl)cc2nc(-c2cccc(C(F)(F)F)c2)n1O | 75* | -1.3 | 136* | i | i | i
OC(CNCc1ccccc1)c1ccccc1 (centres undefined) | -7 | -0.22 | i | i | i | i
Cc1ccccc1-c1nnn(Cc2cccc(S(=O)(=O)N3CCOCC3)c2)n1 | · | · | · | · | · | -9*
CN(Cc1ccc(C#CCCO)cc1)CC1CCCN(CCc2ccc(Cl)cc2)C1 (centres undefined) | -10 | -9.4* | i | i | i | i
Clc1ccccc1CSc1nnc(-c2cccnc2)n1Cc1ccco1 | -15 | -4.4* | i | i | i | i
Cc1ccccc1NC(=S)NCCC(c1ccccc1)c1ccccc1 | -6 | -2.5 | i | i | 7* | i
O=C(CSc1nnc(CNC(=O)c2cccs2)o1)Nc1ccccc1F | -7 | 0.7 | i | i | i | i
CCOc1cc(CNc2ccc(N3CCOCC3)cc2)cc(Br)c1OCC | -8 | -0.08 | i | i | i | i
CCOc1cc(CNCC(C)C)c(Cl)cc1OCC(=O)Nc1ccccc1 | -14 | -3.5 | i | i | i | i
SMILES | hERG protect | Kir21 inh | KCNQ1 act | KCNK9 block | KCNQ1 block | KCNK3 block
COC(=O)c1cnn(-c2ccc(F)cc2F)c1/C=N/NC(=S)NC(C)(C)C | -4 | 0.01 | i | -7* | i | i
CC1CCCC(C)N1C(=O)COC(=O)Cc1ccc(Cl)cc1 (centres undefined) | -2 | 1.5 | i | i | i | i
CCOC(=O)Cc1csc(NC(=O)CSc2ncnc3c2cnn3-c2ccccc2Cl)n1 | -22 | -0.53 | i | i | i | i
COC(=O)c1cc(S(=O)(=O)NCc2ccc(S(N)(=O)=O)cc2)oc1C | -6 | -0.48 | i | i | i | i
CCCCCC(=O)OC(CN1CCCCCC1)CN1CCCC1=O (centres undefined) | -5 | 1.2 | i | i | 10* | i
CC(C)CCNC(=O)CN(Cc1ccc(F)cc1)C(=O)CCC(=O)Nc1ccccn1 | -6 | -0.9 | i | i | i | i
CCN(Cc1ccccc1)c1ccc(/C=C(\C#N)c2ccccn2)cc1 | -9 | -0.92 | i | i | i | i
CCCCCCCCOC(=O)CCn1[nH]c(=O)c2ccccc2c1=O | -5 | 2.4 | i | i | i | i
COc1ccc(C2(c3ccc(OC)cc3)NC(=O)N(CC(=O)Nc3ccc(OC(F)F)cc3)C2=O)cc1 | -2 | 0.9 | i | i | 9* | i
CC(=O)N1CCc2c(sc(NC(=O)Cc3ccc(C)cc3C)c2C#N)C1 | -6 | -0.35 | i | i | i | i
CC(C)(c1ccccc1)c1ccc(OCC(O)CN2CCCC2)cc1 (centres undefined) | -11 | -5.3* | i | i | i | i
CCC1CCCCN1C(=S)NC(=O)c1cccs1 (centres undefined) | 5.3* | -1.3 | 8* | i | i | i
Cc1ccc(OCC(=O)NCCCNC(=O)c2ccco2)cc1 | -9 | 1.3 | i | i | i | i
C=C(C)Cn1cnc2cc(C)c(C)cc21 | 8.6* | -1.4 | i | i | i | i
CC1=C(C)CC(C(=O)Nc2ccc3c(c2)OCO3)C(C(=O)O)C1 (centres undefined) | -9 | 0.64 | i | i | i | i
CN1CCN(C2CCN(S(=O)(=O)c3ccc(C(C)(C)C)cc3)CC2)CC1 | -12 | -0.78 | i | i | i | i
O=C(N/N=C/c1cn(-c2ccccc2)nc1-c1ccc(F)cc1)c1ccc(Br)o1 | -12 | 1.5 | i | i | i | -8.7*
Cn1nnnc1SCCNCc1ccccc1OCc1ccc(Cl)cc1 | -13 | -4.3* | i | i | i | i
CC1CN(S(=O)(=O)c2cccc(C(=O)NCc3ccco3)c2)CC(C)O1 (centres undefined) | · | · | · | · | · | i
CCOC(=O)CSc1nc(N)c(C#N)c(-c2cccs2)c1C#N | -2 | 1.4 | i | i | i | i
